Measured values published in ChEMBL document CHEMBL1137756, “Induction of apoptosis promoted by Bang52; a small molecule that downregulates Bcl-x(L)” (2009).
The source made the active and inactive calls.

Key:
[1] = Cell cycle arrest in human TK6 cells expressing wild type p53 assessed as accumulation at sub-G0/G1 phase at 0.1 uM after 72 hrs by flow cytometry; assay type: functional, cell-based
Method in brief: (§1)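 Cells exposed 72 h to vehicle or compound (0.1 μM doxorubicin or 25 μM others) and harvested. Washed twice in ice-cold PBS, then resuspended in hypotonic solution (50 μg/ml propidium iodide, 25 μg/ml RNase, 0.1% sodium citrate, 0.1% Triton X-100) and held 1.5 h at 4°C in the dark. Flow cytometry at 10,000 events per histogram; cell death taken as the sub-G0/G1 fraction.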

[2] = Cell cycle arrest in p53 deficient human NH32 cells assessed as accumulation at sub-G0/G1 phase at 0.1 uM after 72 hrs by flow cytometry; assay type: functional, cell-based; method in brief: as §1
[3] = Cell cycle arrest in human WTK1 cells expressing p53 M237I mutant assessed as accumulation at sub-G0/G1 phase at 0.1 uM after 72 hrs by flow cytometry; assay type: functional, cell-based; method in brief: as §1
[4] = system: TK6; experiment: Induction of p53 phosphorylation at Ser15 in human TK6 cells expressing wild type p53 at 0.1 uM after 8 hrs by Western blot analysis; assay type: functional, cell-based
Method in brief: (§2)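 Exposure for 8 h to vehicle, 0.1 μM doxorubicin or 25 μM test agents, followed by protein extraction. Western blots probed for total p53, phospho-p53 (Ser15), p21cip1/Waf1 and β-actin.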

[5] = system: TK6; experiment: Induction of p53 transcriptional activity in human TK6 cells expressing wild type p53 assessed as p21-Cip1/Waf1 expression at 0.1 uM after 8 hrs by Western blot analysis; assay type: functional, cell-based; method in brief: as §2
[6] = system: WTK1; experiment: Induction of p53 phosphorylation at Ser15 in human WTK1 cells expressing p53 M237I mutant at 0.1 uM after 8 hrs by Western blot analysis; assay type: functional, cell-based; method in brief: as §2
[7] = system: WTK1; experiment: Induction of p53 transcriptional activity in human WTK1 cells expressing p53 M237I mutant assessed as p21-Cip1/Waf1 expression at 0.1 uM after 8 hrs by Western blot analysis; assay type: functional, cell-based; method in brief: as §2
[8] = system: TK6; experiment: Induction of p53 phosphorylation at Ser15 in human TK6 cells expressing wild type p53 at 25 uM after 8 hrs by Western blot analysis; assay type: functional, cell-based
Method in brief: (§3)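 TK6 and WTK1 cells (NH32 also run) treated 8 h at 25 μM, vehicle or doxorubicin 0.1 μM. Extracts immunoblotted for p53, phospho-p53 (Ser15), p21cip1/Waf1 and β-actin.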

[9] = system: TK6; experiment: Induction of p53 transcriptional activity in human TK6 cells expressing wild type p53 assessed as p21-Cip1/Waf1 expression at 25 uM after 8 hrs by Western blot analysis; assay type: functional, cell-based; method in brief: as §3
[10] = system: WTK1; experiment: Induction of p53 phosphorylation at Ser15 in human WTK1 cells expressing p53 M237I mutant at 25 uM after 8 hrs by Western blot analysis; assay type: functional, cell-based; method in brief: as §3
[11] = system: WTK1; experiment: Induction of p53 transcriptional activity in human WTK1 cells expressing p53 M237I mutant assessed as p21-Cip1/Waf1 expression at 25 uM after 8 hrs by Western blot analysis; assay type: functional, cell-based; method in brief: as §3
[12] = system: TK6; experiment: Induction of apoptosis in human TK6 cells expressing wild type p53 assessed as increase in cleaved caspase 3 level at 0.1 uM after 8 hrs by Western blot analysis; assay type: functional, cell-based
Method in brief: (§4)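 Exposure for 8 h to vehicle, 0.1 μM doxorubicin or 25 μM test agents, followed by protein extraction. Western blots probed for cleaved PARP, caspase-3 and β-actin as loading reference.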

[13] = system: NH32; experiment: Induction of apoptosis in p53 deficient human NH32 cells assessed as increase in cleaved caspase 3 level at 0.1 uM after 8 hrs by Western blot analysis; assay type: functional, cell-based; method in brief: as §4
[14] = system: WTK1; experiment: Induction of apoptosis in human WTK1 cells expressing p53 M237I mutant assessed as increase in cleaved caspase 3 level at 0.1 uM after 8 hrs by Western blot analysis; assay type: functional, cell-based; method in brief: as §4
[15] = system: TK6; experiment: Induction of apoptosis in human TK6 cells expressing wild type p53 assessed as decrease in pro-caspase 3 level at 0.1 uM after 8 hrs by Western blot analysis; assay type: functional, cell-based; method in brief: as §4
[16] = system: NH32; experiment: Induction of apoptosis in p53 deficient human NH32 cells assessed as decrease in pro-caspase 3 level at 0.1 uM after 8 hrs by Western blot analysis; assay type: functional, cell-based; method in brief: as §4
[17] = system: WTK1; experiment: Induction of apoptosis in human WTK1 cells expressing p53 M237I mutant assessed as decrease in pro-caspase 3 level at 0.1 uM after 8 hrs by Western blot analysis; assay type: functional, cell-based; method in brief: as §4
[18] = system: TK6; experiment: Induction of apoptosis in human TK6 cells expressing wild type p53 assessed as increase in PARP cleavage at 0.1 uM after 8 hrs by Western blot analysis; assay type: functional, cell-based; method in brief: as §4
[19] = system: NH32; experiment: Induction of apoptosis in p53 deficient human NH32 cells assessed as increase in PARP cleavage at 0.1 uM after 8 hrs by Western blot analysis; assay type: functional, cell-based; method in brief: as §4
[20] = system: WTK1; experiment: Induction of apoptosis in human WTK1 cells expressing p53 M237I mutant assessed as increase in PARP cleavage at 0.1 uM after 8 hrs by Western blot analysis; assay type: functional, cell-based; method in brief: as §4
[21] = system: TK6; experiment: Induction of apoptosis in human TK6 cells expressing wild type p53 assessed as live cell population at 25 uM after 8 hrs using annexin-V and 7-ADD staining by flow cytometry; assay type: functional
Method in brief: (§5)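 TK6 cells given 25 μM or vehicle for 8 h, washed twice in ice-cold PBS, stained with Annexin-V-PE plus 7-ADD. Flow cytometry assigned quadrant populations as percent of total cells. Histograms representative of three independent experiments.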

[22] = Cell cycle arrest in human TK6 cells expressing wild type p53 assessed as accumulation at sub-G0/G1 phase at 25 uM after 72 hrs by flow cytometry; assay type: functional, cell-based
Method in brief: (§6)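 B lymphoblast lines TK6 (wild-type p53), NH32 (p53−/−) and WTK1 (mutant p53) exposed 72 h to 25 μM against vehicle; doxorubicin 0.1 μM as p53-dependent control. Washed twice in ice-cold PBS, held 1.5 h at 4°C in the dark in hypotonic fluorochrome solution (50 μg/ml propidium iodide, 25 μg/ml RNase, 0.1% citrate, 0.1% Triton X-100). Sub-G0/G1 apoptotic percentage from 10,000 events per flow histogram.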

[23] = Cell cycle arrest in p53 deficient human NH32 cells assessed as accumulation at sub-G0/G1 phase at 25 uM after 72 hrs by flow cytometry; assay type: functional, cell-based; method in brief: as §6
[24] = Cell cycle arrest in human WTK1 cells expressing p53 M237I mutant assessed as accumulation at sub-G0/G1 phase at 25 uM after 72 hrs by flow cytometry; assay type: functional, cell-based; method in brief: as §6
[25] = system: TK6; experiment: Induction of apoptosis in human TK6 cells expressing wild type p53 assessed as depolarization of inner mitochondrial membrane potential at 25 uM after 8 hrs by flow cytometry relative to CCCP; assay type: functional, cell-based
Method in brief: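 TK6 cells exposed 8 h to 25 μM, vehicle, or CCCP 100 μM as depolarisation control. Cells washed in ice-cold PBS and resuspended in PBS. Membrane potential read by flow cytometry as FL1 (JC-1 monomers) versus FL2 (aggregates) dual-parameter plots. Representative of three independent experiments.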

[26] = system: TK6; experiment: Induction of apoptosis in human TK6 cells expressing wild type p53 assessed as increase in cleaved caspase 3 level at 25 uM after 8 hrs by Western blot analysis; assay type: functional, cell-based
Method in brief: (§7)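 TK6, NH32 and WTK1 cells treated 8 h with 25 μM or vehicle; doxorubicin 0.1 μM as comparator. Protein extracts analysed by Western blot probed for cleaved PARP, caspase-3 and β-actin.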

[27] = system: NH32; experiment: Induction of apoptosis in p53 deficient human NH32 cells assessed as increase in cleaved caspase 3 level at 25 uM after 8 hrs by Western blot analysis; assay type: functional, cell-based; method in brief: as §7
[28] = system: WTK1; experiment: Induction of apoptosis in human WTK1 cells expressing p53 M237I mutant assessed as increase in cleaved caspase 3 level at 25 uM after 8 hrs by Western blot analysis; assay type: functional, cell-based; method in brief: as §7
[29] = system: TK6; experiment: Induction of apoptosis in human TK6 cells expressing wild type p53 assessed as decrease in pro-caspase 3 level at 25 uM after 8 hrs by Western blot analysis; assay type: functional, cell-based; method in brief: as §7
[30] = system: NH32; experiment: Induction of apoptosis in p53 deficient human NH32 cells assessed as decrease in pro-caspase 3 level at 25 uM after 8 hrs by Western blot analysis; assay type: functional, cell-based; method in brief: as §7
[31] = system: WTK1; experiment: Induction of apoptosis in human WTK1 cells expressing p53 M237I mutant assessed as decrease in pro-caspase 3 level at 25 uM after 8 hrs by Western blot analysis; assay type: functional, cell-based; method in brief: as §7
[32] = system: TK6; experiment: Induction of apoptosis in human TK6 cells expressing wild type p53 assessed as increase in PARP cleavage at 25 uM after 8 hrs by Western blot analysis; assay type: functional, cell-based; method in brief: as §7
[33] = system: NH32; experiment: Induction of apoptosis in p53 deficient human NH32 cells assessed as increase in PARP cleavage at 25 uM after 8 hrs by Western blot analysis; assay type: functional, cell-based; method in brief: as §7
[34] = system: WTK1; experiment: Induction of apoptosis in human WTK1 cells expressing p53 M237I mutant assessed as increase in PARP cleavage at 25 uM after 8 hrs by Western blot analysis; assay type: functional, cell-based; method in brief: as §7
[35] = system: TK6; experiment: Induction of apoptosis in human TK6 cells expressing wild type p53 assessed as reduction of Bcl-Xl level at 25 uM after 8 hrs by Western blot analysis; assay type: functional, cell-based
Method in brief: (§8)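 TK6, NH32 and WTK1 cells exposed 8 h to 25 μM, vehicle, or doxorubicin 0.1 μM. Protein extracted and Bcl-xL level assessed by Western blot.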

[36] = system: NH32; experiment: Induction of apoptosis in p53 deficient human NH32 cells assessed as reduction of Bcl-Xl level at 25 uM after 8 hrs by Western blot analysis; assay type: functional, cell-based; method in brief: as §8
[37] = system: WTK1; experiment: Induction of apoptosis in human WTK1 cells expressing p53 M237I mutant assessed as reduction of Bcl-Xl level at 25 uM after 8 hrs by Western blot analysis; assay type: functional, cell-based; method in brief: as §8
[38] = system: TK6; experiment: Induction of apoptosis in human TK6 cells expressing wild type p53 assessed as early stage apoptotic cell population at 25 uM after 8 hrs using annexin-V and 7-ADD staining by flow cytometry; assay type: functional; method in brief: as §5
[39] = system: TK6; experiment: Induction of apoptosis in human TK6 cells expressing wild type p53 assessed as late stage apoptotic cell population at 25 uM after 8 hrs using annexin-V and 7-ADD staining by flow cytometry; assay type: functional; method in brief: as §5
[40] = system: TK6; experiment: Induction of apoptosis in human TK6 cells expressing wild type p53 assessed as necrotic cell population at 25 uM after 8 hrs using annexin-V and 7-ADD staining by flow cytometry; assay type: functional; method in brief: as §5
[41] = Cell cycle arrest in human TK6 cells expressing wild type p53 assessed as accumulation at sub-G0/G1 phase after 72 hrs by flow cytometry; assay type: functional, cell-based; method in brief: as §1
[42] = system: TK6; experiment: Cytotoxicity against human TK6 cells expressing wild type p53; assay type: functional, cell-based

Measured: Activity

COc1cccc2c1C(=O)c1c(O)c3c(c(O)c1C2=O)C[C@@](O)(C(=O)CO)C[C@@H]3O[C@H]1C[C@H](N)[C@H](O)[C@H](C)O1
inactive: [2] | [3] | [7] | [8] | [9] | [10] | [11]
active: [1] | [4] | [5] | [6] | [12] | [13] | [14] | [15] | [16] | [17] | [18] | [19] | [20]

O=C1C2CCN(CC2)C1(CO)CO
17.6%: [39]
14.9%: [38]
66.1%: [21]
inactive: [8] | [9] | [10] | [11] | [25] | [26] | [27] | [28] | [29] | [30] | [31] | [32] | [33] | [34] | [36] | [37]
active: [22] | [23] | [24] | [35]
1.3%: [40]

NCCNC(=O)C(F)F
inactive: [41] | [42] Not toxic

O=C(CCNC(=O)C(F)F)c1ccccc1
inactive: [41] | [42] Not toxic
